Where only a bound is given, the exact number is not on record here.

The nature of series [1]: Open-label drug–drug interaction study: dasatinib plasma pharmacokinetics. In kind it is in vivo, human. The method, boiled down: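 Healthy fasted volunteers (N = 18). Test compound given as a 100 mg IR tablet orally with ~240 mL water on day 1 alone and on day 6 after 40 mg delayed-release PPI QD on evenings of days 2–5. Fasted ≥10 h before and 4 h after dose. K2EDTA plasma was analysed by LC-MS/MS (LLOQ 0.75 ng/mL). PK was non-compartmental, with day 6/day 1 geometric mean ratios and 90% CI from ANOVA on ln-values.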

For series [2] the following is noted: proposed threshold; cited from earlier work.
The conditions of series [3]: cited from earlier work.
Setting [4] is: omeprazole 40 mg at steady state, 10 h before crystalline dasatinib 100 mg.

For orientation: AUC(0-t) means exposure summed from dosing to a finite time, without extrapolation to infinity. A high value points to more exposure. Broadly, the Cmax is the highest concentration seen after dosing. Usually half-life stands for the time in which the quantity being followed falls by half. A low value points to rapid decline. On to `Cc1nc(Nc2ncc(C(=O)Nc3c(C)cccc3Cl)s2)cc(N2CCN(CCO)CC2)n1` [Crystalline Dasatinib, dasatinib], for which the “extrapolated area in the plasma concentration–time profile (mean ± SD)” value in series [1] (crystalline dasatinib formulation administered alone) is given as 2.7%. In addition, the “reduction in dasatinib plasma exposure” value in series [1] (dosing interval of 10 h between PPI and crystalline dasatinib) is approximately 90%. In series [1] (human, plasma, oral, 100 mg), this compound gave an AUC(0-t) of 735 ng·h/mL and a Cmax of 195 ng/mL. In series [1] (human, plasma, po, 100 mg), this compound had an AUC(0-t) of 798 ± 274 ng·h/mL, a Cmax of 225 ± 105 ng/mL and a half-life of 5.7 ± 1.5 h. Also, in series [1] (setting [4]), the “mean reduction of Cmax by omeprazole comedication” value is listed as 96% and the “reduction of AUC0-24 by omeprazole comedication” value was 89%. Moreover, the “reduction of GI absorption and bioavailability” value in series [1] (omeprazole at steady state dosed in the evening 10 h prior to crystalline dasatinib) is given as “about 90%”. Moreover, the “Cmax ratio Test/Control (geometric means)” value in series [1] (test = with omeprazole, control = crystalline dasatinib alone, 90% CI 2.73-4.96) is given as 3.7%. Further, the “AUC0-24 ratio Test/Control (geometric means)” value in series [1] (test = with omeprazole, control = crystalline dasatinib alone, 90% CI 9.13-14.59) worked out at 11.5%. In addition, the “Cmax threshold for achieving MMR” value in series [2] is given as 69.2 ng/mL. The “effect on dasatinib plasma exposure” value in series [3] (antacid administered 2 h prior to crystalline dasatinib) is recorded as “unaffected”. The “reduction in absorption and bioavailability of dasatinib with PPIs” value in series [3] (experimental setting controlled for gastric pH above 4) is on record as not above 80%.

The record behind these values is paper PMC12034913 (Journal of Clinical Pharmacology, 2024).
